High-throughput results from PubChem.
The sample as a whole holds a higher share of hits than the screen did.
H69AR inhibit – growth inhibitors of human H69AR lung tumor cells; H69AR lung tumor viability, ATP luminescence, 72 h; hits give low values; 85,000 compounds, 6% hits; AID 598; viability, % at 10 µM;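 active = viability at or below 40%; inactive = viability above 40%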;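 also: multidrug resistant small cell line overexpressing MRP-1 efflux transporter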
HUVEC inhibit – blocks proliferation of human endothelial cells; viability, % at 10 µM (by protocol); HUVEC proliferation, CellTiter-Glo luminescence, 72 h; hits give low values; 86,000 compounds, 1.1% hits;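 active = viability at or below 30%; inactive = viability above 30%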
HCT116 bCat-KO – beta-catenin-lacking colon tumor cell growth suppression. HCT116 beta-catenin knockout viability, CellTiter-Glo, 60 h; hits give low values. viability, % at 10 µM. 140,000 compounds, 1.5% hits;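 active = viability at or under a set limit, the compound median less 4 SD, cut at about 6% in these data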
HCT116 PTEN-null – growth suppressors of cells with PTEN tumor suppressor deletion. HCT116 PTEN-null viability, CellTiter-Glo, 60 h; hits give low values. viability, % at 10 µM. 140,000 compounds, 1.2% hits. AID 827;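 active = viability at or below a set limit, 4 SD under the median of all tested compounds, cut at about 3.7% in these data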;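 also: PTEN knockout HCT116 line with beta catenin targeted HCT116 as companion control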
Lung fibro prol – blocks proliferation of human lung fibroblasts. 85,000 compounds, 1.1% hits. viability, % at 10 µM. LL 47 human lung fibroblast viability, ATP luminescence; hits give low values;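 active = viability at or below 50% in the single dose screen; inactive = viability above 50%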;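 also: compound exposure lasted 72 h before the ATP readout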
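Test system: LL 47 human lung fibroblasts / Quantity: 1,150 cells in each well / Medium: IMEM growth medium with 15% fetal bovine serum / Incubation: 72 h compound exposure at 37 °C after overnight plating / Detection: CellTiter-Glo luminescence measuring cellular ATP / Read-out: % viability versus median cells-only luminescence / Benchmarks: cell-only wells, no compound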
Hits are given with their value; - = inactive; . = no result shown.

SMILES	H69AR inhibit	HUVEC inhibit	HCT116 bCat-KO	HCT116 PTEN-null	Lung fibro prol
COc1ccccc1CNCC(O)Cn1c2ccccc2c2ccccc21 (configuration not stated)	.	.	1.5	1.4	.
Cc1cc(NC(=O)Cc2ccccc2)nc2c1c(=O)oc1ccccc12	.	.	-	-	.
O=C(CSc1nnc(Cc2ccccc2)n1Cc1ccco1)NC12CC3CC(CC(C3)C1)C2	-	-	-	-	-
CCOC(=O)Cc1cc(=O)n2[nH]c(-c3ccccc3)cc2n1	-	-	-	-	-
O=C1N2c3ccccc3CCc3cccc(c32)C1(O)C(F)(F)F (configuration not stated)	.	.	-	-	.
O=C(CSc1nnc(COc2ccc(Cl)cc2)o1)N1c2ccccc2CCc2ccccc21	9.1	-	-	-	-
COc1cc(/C=C/C(=O)OCC(=O)N2CCN(C(=O)c3ccco3)CC2)ccc1O	.	.	-	-	.
Cc1ccc(-c2nnn(CC(=O)Nc3ccc(S(=O)(=O)N4CCC(C)CC4)cc3)n2)cc1	21.4	-	-	-	-
O=C(Cc1ccc(-n2cccc2)cc1)NCc1cccs1	29	-	-	-	-
Cc1ccc2nc(N/C(N)=N/S(=O)(=O)c3ccc([N+](=O)[O-])cc3)nc(C)c2c1	.	.	-	-	.
O=C(c1c(F)c(F)c(F)c(F)c1F)N(Cc1ccccc1)Cc1ccccc1	36	-	-	-	-
COc1ccc(C)cc1NC(=O)CC(O)(C(F)(F)F)C(F)(F)F	-	-	-	-	-
CC(=O)C(Sc1nc(-c2ccco2)nc2c1c(=O)n(C)c(=O)n2C)C(=O)N(C)C (configuration not stated)	-	-	.	.	-
COC(=O)c1ccc(-n2nnnc2SCc2ccccc2OC)cc1	37	-	-	-	-
N#Cc1c(NCCCO)nc(NCc2ccccc2)c2c1CCN(Cc1ccccc1)C2	-	-	-	-	-
O=C1N(Nc2ccccc2)C(c2ccc(Br)cc2)C12CCCCC2 (configuration not stated)	19	-	-	-	-
Cc1nc(N2CCN(c3ccccc3)CC2)[nH]c(=O)c1Cc1cccc2ccccc12	22	-	-	-	-
COc1ccc(C2CC(=O)c3cnc(NC(=O)c4ccccc4)nc3C2)c(OC)c1 (configuration not stated)	27	-	-	-	-
Cc1ccccc1CS(=O)(=O)c1nnc([C@H](CC(C)C)NC(=O)OC(C)(C)C)o1	-	-	-	-	3.9
COC(=O)C1=C(C)Nc2c(c(=O)n(C)c(=O)n2C)C1c1ccncc1 (configuration not stated)	.	.	-	-	.
COC(=O)/C(=C1/Oc2cc(C)oc(=O)c2S1)C(F)(F)F	.	.	3.6	3.2	.
O=C(COc1ccc(Br)cc1CNCCCN1CCOCC1)Nc1ccccc1	.	.	-	-	.
N#C/C(=C(/O)COC(=O)CCC1CCCCC1)c1nc2ccccc2[nH]1	24.6	-	-	-	-
Clc1ccc(-n2nnnc2-c2cnc(-c3ccncc3)nc2-c2cccs2)cc1	9.8	-	-	-	-
CCCn1c(NC(=O)c2cccc(S(=O)(=O)N3CCCC3)c2)nc2ccccc21	16.6	-	2.9	2.0	-
SMILES	H69AR inhibit	HUVEC inhibit	HCT116 bCat-KO	HCT116 PTEN-null	Lung fibro prol
O=C(/C=C/c1ccccc1Cl)c1ccc[nH]1	.	.	-	-	.
COc1ccc(OC)c(S(=O)(=O)NC2CCN(Cc3ccccc3)CC2)c1	-	-	-	-	-
CC(C)Sc1nc(-c2cccs2)nc2c1c(=O)n(C)c(=O)n2C	18.9	-	.	.	-
COC(=O)c1ccc(C(=O)OC)c(-n2c(=O)c3ccccc3c3ccccc3c2=O)c1	.	.	-	-	.
Cc1ccc(NC(=O)CCCCCCCCCCC2COCCO2)c(C)c1 (configuration not stated)	.	.	-	-	.
CCOc1ccc(C(=O)NCC2OCCc3ccccc32)cc1 (configuration not stated)	-	-	-	-	-
O=C(NCc1cccnc1)/C(=C\c1ccc(-c2cccc(Cl)c2)o1)S(=O)(=O)c1ccccc1	.	.	1.7	1.7	.
CCn1c(SC(=O)NC2CCCCC2)nnc1-c1cccs1	.	.	-	-	.
O=C(CN(Cc1ccccc1)C(=O)CSc1nnc(COc2ccccc2)o1)NC1CCCC1	-	-	-	-	-
Cc1c(NC2=C(Cl)C(=O)N(c3ccccc3Cl)C2=O)c(=O)n(-c2ccccc2)n1C	.	.	-	-	.
OC(CN1c2ccccc2Sc2ccccc21)Cn1nnc2ccccc21 (configuration not stated)	25	-	-	2.5	-
Cc1ccc(NC(=O)CC(O)(C(F)(F)F)C(F)(F)F)cc1	22	-	-	-	-
CCCCNc1nc(N(C)c2ccccc2)nc(-n2ccnc2)n1	33	-	-	-	-
COc1cc(/C=N/NC(=O)c2[nH]nc3c2CCc2ccccc2-3)ccc1O	.	.	-	-	.
Cc1cccc(CC(=O)Nc2cc(C)c3c(=O)oc4ccccc4c3n2)c1	11.5	-	-	-	-
Cc1nc(NCc2ccco2)c2c3c(sc2n1)CCC3	-	20.8	-	-	-
Cc1cc(NC(=O)CN2CC3CC(C2)c2cccc(=O)n2C3)nc2c1c(=O)oc1ccccc12 (configuration not stated)	-	-	.	.	-
COc1ccc(NC(=O)CN(c2cc(C)cc(C)c2)S(=O)(=O)c2c(C)noc2C)cc1	-	-	-	-	-
O=C(c1cn(-c2ccccc2)nc1-c1cccs1)N(CCO)Cc1ccccc1	23	-	-	-	-
COc1ccccc1/C=C/C(=O)c1ccc(Cl)cc1	.	.	-	-	.
Cc1cccc(NC(=O)c2ccc(C3SCC(=O)N3CCc3ccccc3)cc2)c1C (configuration not stated)	.	.	-	-	.
Cc1cc(NC(=O)C2CCCCC2)nc2c1c(=O)oc1ccccc12	.	.	-	-	.
COc1ccc(N2CCN(Cc3cc(=O)oc4cc(-c5ccccc5)c(O)cc34)CC2)cc1	3.1	-	-	-	7.6
CCOc1ccc(-c2nnc3n2N=C(c2ccc(OC)cc2)CS3)cc1	-	-	-	-	-
Cc1cc(C)n(-c2nc(SCC(=O)Nc3nccs3)c3c4c(sc3n2)COC(C)(C)C4)n1	-	-	-	-	-
SMILES	H69AR inhibit	HUVEC inhibit	HCT116 bCat-KO	HCT116 PTEN-null	Lung fibro prol
Cc1ccc(-c2nc3ccccc3s2)cc1S(=O)(=O)N1CCCC1	32	-	-	-	-
CCOC(=O)c1[nH]c2ccc(F)cc2c1NC(=O)C(C)N1CCc2cc(OC)c(OC)cc2C1 (configuration not stated)	2.4	-	-	-	-
Cc1ccc(-n2c(SCC(=O)Nc3cc(C)on3)nc3c([nH]c4ccccc43)c2=O)cc1	17.3	-	-	-	-
Cc1ccc(C(=O)N/N=C/c2ccc([N+](=O)[O-])s2)cc1	20.3	-	1.9	1.3	49.1
O=C(NC1(C(F)(F)F)Oc2ccccc2O1)N1CCCC1	28	-	-	-	-
COc1ccc(N2CCN(CC(O)c3c[nH]c4ccc(OC)cc34)CC2C)cc1 (configuration not stated)	35.2	-	-	-	-
